Measured values: ChEMBL document CHEMBL3244020, “Trichloroacetamidines, a new class of positive inotropic agents” (J Med Chem, 1978)
The source made the active and inactive calls. The calls are words filed in the database; no cut-off is given here.

Columns and labels:
[1] = Positive inotropic activity in cat heart papillary muscle assessed as increase in contractile force at 10 ug/mL measured for 5 to 30 mins; type: functional, Felis catus, Muscle tissue
How it was run: (§1)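 Right-ventricular cat papillary muscles in Krebs–Henseleit at 37 °C, field-stimulated at 1/s (4–10 ms, 6–10 V). Muscles equilibrated about 90 min, until force fell to 25–30% of original. Compound added and force recorded at 5, 10, 20 and 30 min, followed by ouabain 0.5 μg/mL. Positives were retested on three more preparations at ≥3 concentrations. Scored as mg increase in contractile force.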

[2] = species on record: Felis catus; assay: Positive inotropic activity in cat heart papillary muscle assessed as increase in contractile force up to 10 ug/mL measured for 5 to 30 mins in presence of beta-adrenergic inhibitor sotalol; type: functional, tissue-based
How it was run: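 Cat right-ventricular papillary muscle in Krebs–Henseleit at 37 °C, electrically driven at 1/s. Force recorded 5–30 min after compound, in the presence of the β-blocker sotalol at 10 μg/mL. Scored as mg increase in contractile force.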

[3] = Positive inotropic activity in cat heart papillary muscle assessed as concentration required to increase contractile force by 500 mg measured for 5 to 30 mins; type: functional, Felis catus, Muscle tissue; how it was run: as §1
[4] = Positive inotropic activity in cat heart papillary muscle assessed as increase in contractile force at 2.5 ug/mL measured for 5 to 30 mins; type: functional, Felis catus, Muscle tissue; how it was run: as §1
[5] = species on record: Felis catus; assay: Positive inotropic activity in heart papillary muscle isolated from reserpine-treated cat assessed as increase in contractile force at 10 ug/mL measured for 5 to 30 mins; type: functional, tissue-based; details: Muscle tissue
How it was run: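 Cats pretreated with reserpine 0.5 mg/kg ip before papillary muscle isolation. Right-ventricular muscles kept in Krebs–Henseleit at 37 °C, stimulated at 1/s, and force recorded at 5–30 min after compound addition.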

[6] = Positive inotropic activity in cat heart papillary muscle assessed as increase in contractile force at 0.156 ug/mL measured for 5 to 30 mins; type: functional, Felis catus, Muscle tissue
How it was run: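 Right-ventricular cat papillary muscles in Krebs–Henseleit solution at 37 °C, paced at 1/s (4–10 ms, 6–10 V square waves). Equilibrated about 90 min; compound added once force had fallen to 25–30% of original (1.5–2 h). Force recorded 5, 10, 20 and 30 min after addition, then ouabain 0.5 μg/mL added. Increase over 20% scored positive. Actives retested on three further preparations at ≥3 concentrations.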

[7] = Dissociation constant, pKa of the compound; type: physicochemical
How it was run: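 pKa determined in water or in 30% EtOH–70% H2O, depending on compound.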

[8] = Positive inotropic activity in cat heart papillary muscle assessed as increase in contractile force at 1.7 ug/mL measured for 10 mins (reference value: 855 mg); type: functional, Felis catus, Muscle tissue
How it was run: (§2)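 Electrically paced (1/s) right-ventricular cat papillary muscles in Krebs–Henseleit solution at 37 °C. Compound added after force declined to 25–30% of original following about 90 min equilibration. Contractile force followed over time to peak and to end of action. Values are the average of four experiments.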

[9] = system: Canis familiaris; assay: Positive inotropic activity in Beagle dog assessed as increase in left ventricular contractile force at 1.25 mg/kg, iv measured within 5 mins (reference value: 76 g); type: functional, Canis lupus familiaris, Heart left ventricle
[10] = system: Canis familiaris; assay: Positive inotropic activity in Beagle dog assessed as increase in left ventricular dp/dt maximum at 1.25 mg/kg, iv; type: functional, organism-based; set-up: dose 1.25 mg/kg; details: Canis lupus familiaris, Heart left ventricle
[11] = system: Canis familiaris; assay: Positive inotropic activity in Beagle dog assessed as increase in left ventricular contractile force at 1.25 mg/kg, iv measured after 1 hr; type: functional, organism-based; set-up: dose 1.25 mg/kg; details: Canis lupus familiaris, Heart left ventricle
[12] = system: Canis familiaris; assay: Positive inotropic activity in Beagle dog assessed as increase in left ventricular pressure at 1.25 mg/kg, iv; type: functional, organism-based; set-up: dose 1.25 mg/kg; details: Canis lupus familiaris, Heart left ventricle
[13] = system: Canis familiaris; assay: Toxicity in Beagle dog assessed as increase in heart rate at 1.25 to 5 mg/kg, iv measured within 2 mins; type: organism-based, Canis lupus familiaris; set-up: dose 1.25-5 mg/kg, route intravenous; details: in vivo
[14] = system: Canis familiaris; assay: Toxicity in Beagle dog assessed as effect on mean arterial pressure at 1.25 mg/kg, iv; type: organism-based, Canis lupus familiaris, Artery; set-up: dose 1.25 mg/kg, route intravenous; details: in vivo
[15] = system: Canis familiaris; assay: Toxicity in Beagle dog assessed as reduction in mean arterial pressure at 5 mg/kg, iv; type: organism-based, Canis lupus familiaris, Artery; set-up: dose 5 mg/kg, route intravenous; details: in vivo
[16] = system: Canis familiaris; assay: Positive inotropic activity in Beagle dog assessed as increase in left ventricular contractile force at 5 mg/kg, iv; type: functional, organism-based; set-up: dose 5 mg/kg; details: Canis lupus familiaris, Heart left ventricle
[17] = species on record: Felis catus; assay: Positive inotropic activity in cat heart papillary muscle assessed as increase in contractile force at 1.7 ug/mL measured up to 45 mins; type: functional, tissue-based; details: Muscle tissue; how it was run: as §2
[18] = Inhibition of calf heart Na+-K+ dependent ATPase after 10 to 20 mins; set-up: species or system Bos taurus; details: read-out: I50
How it was run: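 Partially purified membrane ATPase from calf heart or guinea pig renal cortex. Reaction started by final addition of enzyme. Incubated at 37 °C under air, with aliquots taken at 10 and 20 min. Liberated phosphate measured by the Lowry–Lopez method. I50 came from log inhibitor vs percent inhibition lines, at least three points. This was done only where acute inhibition was >50% at 1 × 10⁻³ M.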

[19] = Inhibition of calf heart Na+-K+ dependent ATPase preincubated for 30 mins measured after 10 to 20 mins; set-up: species or system Bos taurus; details: read-out: I50
How it was run: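 Partially purified membrane ATPase from calf heart or guinea pig renal cortex. Inhibitor plus enzyme were preincubated 30 min at 10× final concentrations, then added to the otherwise complete assay system. Incubated at 37 °C under air, with aliquots taken at 10 and 20 min. Liberated phosphate measured by the Lowry–Lopez method. I50 came from log inhibitor vs percent inhibition lines, at least three points.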

N=C(NCc1c[nH]c2ccccc12)C(Cl)(Cl)Cl
Activity [1]: >600 mg | Activity [2]: Active | Activity [3]: 1.27 µg/mL | Activity [4]: 201 mg | Activity [5]: Active | Activity [6]: 201 mg | pKa [7]: 6 | Activity [8]: 1375 mg | Activity [9]: 125 g | Activity [10]: Active | Activity [11]: Active | Activity [12]: Active | Activity [13]: Toxic | Activity [14]: Non-toxic | Activity [15]: Toxic | Activity [16]: Active | Activity [17]: Active | IC50 [18]: 45 µM | IC50 [19]: 20 µM
